According to ChEMBL document CHEMBL4834412, “2,4,5-Trisubstituted Pyrimidines as Potent HIV-1 NNRTIs: Rational Design, Synthesis, Activity Evaluation, and Crystallographic Studies” (J Med Chem, 2021):

Assays:
[1] = tested on: Human immunodeficiency virus 1; assay: Antiviral activity against HIV-1 strain IIIB infected in human MT4 cells assessed as protection against virus-induced cytopathicity after 5 days by MTT assay; format: functional, organism-based; details: Human immunodeficiency virus 1, IIIB, MT4, 120 h
[2] = tested on: Human immunodeficiency virus 1; assay: Antiviral activity against NNRTI-resistant HIV-1 RES056 harboring RT K103N/Y181C mutant infected in human MT4 cells assessed as protection against virus-induced cytopathogenicity after 5 days by MTT assay; format: functional, organism-based; details: Human immunodeficiency virus 1, RES056, MT4, 120 h
[3] = tested on: Human immunodeficiency virus 1; assay: Antiviral activity against HIV-1 harboring RT L100I mutant infected in human MT4 cells assessed as protection against virus-induced cytopathogenicity after 5 days by MTT assay; format: functional, organism-based; details: Human immunodeficiency virus 1, MT4, 120 h
[4] = tested on: Human immunodeficiency virus 1; assay: Antiviral activity against HIV-1 harboring RT K103N mutant infected in human MT4 cells assessed as protection against virus-induced cytopathogenicity after 5 days by MTT assay; format: functional, organism-based; details: Human immunodeficiency virus 1, MT4, 120 h
[5] = tested on: Human immunodeficiency virus 1; assay: Antiviral activity against HIV-1 harboring RT Y181C mutant infected in human MT4 cells assessed as protection against virus-induced cytopathogenicity after 5 days by MTT assay; format: functional, organism-based; details: Human immunodeficiency virus 1, MT4, 120 h
[6] = tested on: Human immunodeficiency virus 1; assay: Antiviral activity against HIV-1 harboring RT Y188L mutant infected in human MT4 cells assessed as protection against virus-induced cytopathogenicity after 5 days by MTT assay; format: functional, organism-based; details: Human immunodeficiency virus 1, MT4, 120 h
[7] = tested on: Human immunodeficiency virus 1; assay: Antiviral activity against HIV-1 harboring RT E138K mutant infected in human MT4 cells assessed as protection against virus-induced cytopathogenicity after 5 days by MTT assay; format: functional, organism-based; details: Human immunodeficiency virus 1, MT4, 120 h
[8] = tested on: Human immunodeficiency virus 1; assay: Antiviral activity against HIV-1 harboring RT F227L/V106A mutant infected in human MT4 cells assessed as protection against virus-induced cytopathogenicity after 5 days by MTT assay; format: functional, organism-based; details: Human immunodeficiency virus 1, MT4, 120 h
[9] = tested on: Human immunodeficiency virus 2; assay: Antiviral activity against HIV-2 ROD infected in human MT4 cells assessed as protection against virus-induced cytopathogenicity after 5 days by MTT assay; details: Human immunodeficiency virus 2, ROD, MT4, 120 h
[10] = Tmax in Sprague-Dawley rat at 2 mg/kg, iv; format: ADME, organism-based; details: in vivo
Summary of the method: (§1)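 Sprague Dawley rats given a single 2 mg/kg intravenous or 20 mg/kg oral dose. Plasma concentration–time profiles followed. PK parameters reported as mean ± SD, n = 3.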

[11] = Tmax in Sprague-Dawley rat at 20 mg/kg, po; format: ADME, organism-based; details: in vivo; summary of the method: as §1
[12] = Acute toxicity in Kunming mouse assessed as toxic symptoms at 2000 mg/kg, po single dose measured up to 2 weeks; format: organism-based; details: in vivo, 336 h
Summary of the method: (§2)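 Kunming mice, 20 total, randomly split into two groups: vehicle control (0 mg/kg) or single oral 2000 mg/kg dose on day 1. Animals observed for toxic symptoms and mortality over the following two weeks; body weight tracked and expressed as relative change.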

[13] = Acute toxicity in Kunming mouse assessed as mortality at 2000 mg/kg, po single dose measured up to 2 weeks; format: organism-based; details: in vivo, 336 h; summary of the method: as §2
[14] = Acute toxicity in Kunming mouse assessed as body weight change at 2000 mg/kg, po single dose measured up to 2 weeks; format: organism-based; details: in vivo, 336 h; summary of the method: as §2

## Cc1cc(/C=C/C#N)cc(C)c1Oc1nc(NC2CCN(Cc3ccc(S(N)(=O)=O)cc3)CC2)ncc1-c1ccncc1
[1]
  EC50: 0.0046 µM
[2]
  EC50: 0.0229 µM
[3]
  EC50: 0.00587 µM
[4]
  EC50: 0.00491 µM
[5]
  EC50: 0.0242 µM
[6]
  EC50: 0.0271 µM
[7]
  EC50: 0.0111 µM
[8]
  EC50: 0.0237 µM

## Cc1cc(C#N)cc(C)c1Oc1nc(NC2CCN(Cc3ccc(S(C)(=O)=O)cc3)CC2)ncc1-c1ccco1
[1]
  EC50: 0.00452 µM
[2]
  EC50: 0.233 µM
[3]
  EC50: 0.0204 µM
[4]
  EC50: 0.00592 µM
[5]
  EC50: 0.0264 µM
[6]
  EC50: 0.0288 µM
[7]
  EC50: 0.0274 µM
[8]
  EC50: 0.11 µM
[9]
  EC50: > 7.46 µM

## Cc1cc(/C=C/C#N)cc(C)c1Oc1nc(NC2CCN(Cc3ccc(C(N)=O)cc3)CC2)ncc1-c1ccncc1
[1]
  EC50: 0.00419 µM
[2]
  EC50: 0.0233 µM
[3]
  EC50: 0.00562 µM
[4]
  EC50: 0.00384 µM
[5]
  EC50: 0.00714 µM
[6]
  EC50: 0.023 µM
[7]
  EC50: 0.00866 µM
[8]
  EC50: 0.0355 µM

## Cc1cc(/C=C/C#N)cc(C)c1Oc1nc(NC2CCN(Cc3ccc(S(N)(=O)=O)cc3)CC2)ncc1-c1ccc(F)nc1
[1]
  EC50: 0.0058 µM
[2]
  EC50: 0.0282 µM
[3]
  EC50: 0.0114 µM
[4]
  EC50: 0.0075 µM
[5]
  EC50: 0.0154 µM
[6]
  EC50: 0.0367 µM
[7]
  EC50: 0.0491 µM
[8]
  EC50: 0.0231 µM

## Cc1cc(C#N)cc(C)c1Oc1nc(NC2CCN(Cc3ccc(S(N)(=O)=O)cc3)CC2)ncc1-c1ccsc1
[1]
  EC50: 0.00509 µM
[2]
  EC50: 0.209 µM
[3]
  EC50: 0.0154 µM
[4]
  EC50: 0.0047 µM
[5]
  EC50: 0.0123 µM
[6]
  EC50: 0.0303 µM
[7]
  EC50: 0.0197 µM
[8]
  EC50: 0.0853 µM
[9]
  EC50: > 6.12 µM

## Cc1cc(/C=C/C#N)cc(C)c1Oc1nc(NC2CCN(Cc3ccc(C(N)=O)cc3)CC2)ncc1-c1ccc(F)nc1
[1]
  EC50: 0.00456 µM
[2]
  EC50: 0.0204 µM
[3]
  EC50: 0.00576 µM
[4]
  EC50: 0.00597 µM
[5]
  EC50: 0.0103 µM
[6]
  EC50: 0.0301 µM
[7]
  EC50: 0.0117 µM
[8]
  EC50: 0.0275 µM

## Cc1cc(/C=C/C#N)cc(C)c1Oc1nc(NC2CCN(Cc3ccc(C(N)=O)cc3)CC2)ncc1-c1ccc(N)nc1
[1]
  EC50: 0.00656 µM
[2]
  EC50: 0.0302 µM
[3]
  EC50: 0.0113 µM
[4]
  EC50: 0.00666 µM
[5]
  EC50: 0.012 µM
[6]
  EC50: 0.0542 µM
[7]
  EC50: 0.0154 µM
[8]
  EC50: 0.0154 µM

## Cc1cc(/C=C/C#N)cc(C)c1Oc1nc(NC2CCN(Cc3ccc(S(C)(=O)=O)cc3)CC2)ncc1-c1cccnc1
[1]
  EC50: 0.00457 µM
[2]
  EC50: 0.0224 µM
[3]
  EC50: 0.0107 µM
[4]
  EC50: 0.00542 µM
[5]
  EC50: 0.0103 µM
[6]
  EC50: 0.0227 µM
[7]
  EC50: 0.0122 µM
[8]
  EC50: 0.0132 µM

## Cc1cc(/C=C/C#N)cc(C)c1Oc1nc(NC2CCN(Cc3ccc(C(N)=O)cc3)CC2)ncc1-c1cccnc1
[1]
  EC50: 0.00478 µM
[2]
  EC50: 0.0231 µM
[3]
  EC50: 0.0108 µM
[4]
  EC50: 0.00576 µM
[5]
  EC50: 0.0101 µM
[6]
  EC50: 0.0255 µM
[7]
  EC50: 0.0113 µM
[8]
  EC50: 0.0217 µM

## Cc1cc(C#N)cc(C)c1Oc1nc(NC2CCN(Cc3ccc(C(N)=O)cc3)CC2)ncc1-c1ccncc1
[1]
  EC50: 0.00375 µM
[2]
  EC50: 0.0244 µM
[3]
  EC50: 0.00426 µM
[4]
  EC50: 0.00379 µM
[5]
  EC50: 0.00679 µM
[6]
  EC50: 0.00679 µM
[7]
  EC50: 0.0109 µM
[8]
  EC50: 0.0104 µM
[10]
  Tmax: 19.8 min
[11]
  Tmax: 60 min
[12]
  Activity: Non-Toxic
[13]
  Activity: Non-Toxic
[14]
  Activity: Non-Toxic
[9]
  EC50: > 36 µM

## Cc1cc(C#N)cc(C)c1Oc1nc(NC2CCN(Cc3ccc(C(N)=O)cc3)CC2)ncc1-c1ccoc1
[1]
  EC50: 0.0034 µM
[2]
  EC50: 0.108 µM
[3]
  EC50: 0.0101 µM
[4]
  EC50: 0.00344 µM
[5]
  EC50: 0.00981 µM
[6]
  EC50: 0.0211 µM
[7]
  EC50: 0.0112 µM
[8]
  EC50: 0.307 µM
[9]
  EC50: > 182 µM

## Cc1cc(/C=C/C#N)cc(C)c1Oc1nc(NC2CCN(Cc3ccc(S(N)(=O)=O)cc3)CC2)ncc1-c1cccnc1
[1]
  EC50: 0.00504 µM
[2]
  EC50: 0.0258 µM
[3]
  EC50: 0.00785 µM
[4]
  EC50: 0.00625 µM
[5]
  EC50: 0.00995 µM
[6]
  EC50: 0.0251 µM
[7]
  EC50: 0.0119 µM
[8]
  EC50: 0.0122 µM

## Cc1cc(C#N)cc(C)c1Oc1nc(NC2CCN(Cc3ccc(S(N)(=O)=O)cc3)CC2)ncc1-c1cccs1
[1]
  EC50: 0.00457 µM
[2]
  EC50: 0.103 µM
[3]
  EC50: 0.00592 µM
[4]
  EC50: 0.00539 µM
[5]
  EC50: 0.0107 µM
[6]
  EC50: 0.00931 µM
[7]
  EC50: 0.00771 µM
[8]
  EC50: 0.0302 µM
[9]
  EC50: ≥ 33.4 µM
